In experiment [1] the target is T1, Enoyl-[acyl-carrier-protein] reductase [NADH] (Mycobacterium tuberculosis) (UniProt P9WGR1).
T1 sequence (whole entry): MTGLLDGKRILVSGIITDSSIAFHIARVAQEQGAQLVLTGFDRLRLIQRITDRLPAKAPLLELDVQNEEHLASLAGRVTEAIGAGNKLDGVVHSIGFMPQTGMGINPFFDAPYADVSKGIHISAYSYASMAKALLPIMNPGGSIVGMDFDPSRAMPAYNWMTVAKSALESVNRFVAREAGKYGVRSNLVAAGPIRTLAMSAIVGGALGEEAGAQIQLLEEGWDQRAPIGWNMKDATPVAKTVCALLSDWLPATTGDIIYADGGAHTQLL
Put plainly: Binding affinity to recombinant Mycobacterium tuberculosis InhA assessed as gibbs free energy change at 2 mM in presence of NADH by Spectrofluorophotometry.

Experiment [2] concerns the target T1, Enoyl-[acyl-carrier-protein] reductase [NADH] (Mycobacterium tuberculosis). Put plainly: Binding affinity to recombinant Mycobacterium tuberculosis InhA assessed as change in enthalpy at 2 mM in presence of NADH by Spectrofluorophotometry.
The subject of experiment [3] is Mycobacterium tuberculosis. The experiment in a line: Antibacterial activity against pan-sensitive Mycobacterium tuberculosis H37Rv ATCC 27294 measured after 7 days by resazurin dye based assay. In kind it is functional. Particulars: H37Rv ATCC 27294, 168 h, time 7 day. In outline:
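Resazurin reduction microplate assay (REMA) in Middlebrook 7H9 broth with 10% ADC and 5% DMSO. Compounds come from 2 mg/mL DMSO stocks and are 2-fold serially diluted, top concentration 0.08–40 μg/mL depending on solubility. MIC is the lowest concentration preventing the blue-to-pink colour change. Three independent experiments; the reported value is the modal or the highest value.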
(In general: Resazurin is reduced to fluorescent resorufin, in cell work by metabolically active cells.)

The test system of experiment [4] is Mycobacterium tuberculosis. The experiment in a line: Antibacterial activity against MDR Mycobacterium tuberculosis clinical isolate PE-003 measured after 7 days by resazurin dye based assay. In kind it is functional. Particulars: PE-003, 168 h, time 7 day.
Experiment [5] addresses T1, Enoyl-[acyl-carrier-protein] reductase [NADH] (Mycobacterium tuberculosis). The experiment in a line: Binding affinity to recombinant Mycobacterium tuberculosis InhA assessed as change in entropy at 2 mM in presence of NADH by Spectrofluorophotometry.

Converted amounts (≈) assume the structure as drawn. “And” between values parts separate entries of the source, which are not always exact repeats. Equal entries are not always repeated.

The results in this text go back to ChEMBL document CHEMBL5385869, “Novel 4-aminoquinolines: Synthesis, inhibition of the Mycobacterium tuberculosis enoyl-acyl carrier protein reductase, antitubercular activity, SAR, and preclinical evaluation” (Eur J Med Chem, 2023).

As to `CCOC(=O)c1ccc2nc(C)cc(Nc3ccc(N4CCCCC4)cc3)c2c1`, the deltaG in experiment [1] is -7.1 kcal/mol. The deltaH in experiment [2] was -23.3 kcal/mol. In addition, the MIC (usually the lowest concentration that inhibits growth of the organism) in experiment [3] was 12.8 µM (≈ 4.99 µg/mL); in experiment [4], 2.5 µg/mL and 6.4 µM. In experiment [5], the deltaS is -54.5 cal/mol/K.
